Laboratory results published in ChEMBL document CHEMBL1138747, “Synthesis and structure--activity relationship in a class of indolebutylpiperazines as dual 5-HT(1A) receptor agonists and serotonin reuptake inhibitors” (J Med Chem, 2004).
pIC50: −log10 of the molar value.

How the values were obtained:
[1] = test system: Rattus norvegicus; assay: Dose required to inhibit ultrasonic vocalisation on subcutaneous administered; assay type: functional; conditions: sc, read-out: ID50 (the source's name)
In short: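 Rat ultrasonic vocalization test. In a priming session, up to 10 grid-floor shocks were given (1.8 mA, 0.3 s, 20 s apart). Rats not vocalizing on three consecutive trials were excluded. Next day, rats were tested 2 h after dosing: five shocks, then vocalization duration recorded over 3 min. ID50 (dose for half-maximal inhibition) came from dose–response curves.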

[2] = molecular target: 5-hydroxytryptamine receptor 1D (Rattus norvegicus, UniProt P28565); assay: Inhibition of rat hydroxytryptamine 1D receptor
Chain of 5-hydroxytryptamine receptor 1D (P28565 whole entry): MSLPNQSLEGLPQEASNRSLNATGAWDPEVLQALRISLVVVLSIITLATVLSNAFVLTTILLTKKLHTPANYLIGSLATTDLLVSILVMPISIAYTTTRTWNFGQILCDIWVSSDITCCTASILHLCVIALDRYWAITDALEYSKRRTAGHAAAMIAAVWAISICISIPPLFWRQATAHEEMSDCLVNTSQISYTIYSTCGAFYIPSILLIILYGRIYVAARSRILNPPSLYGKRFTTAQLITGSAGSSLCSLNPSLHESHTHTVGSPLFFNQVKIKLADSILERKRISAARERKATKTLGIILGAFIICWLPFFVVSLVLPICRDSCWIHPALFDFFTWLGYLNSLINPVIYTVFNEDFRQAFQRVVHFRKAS

- pIC50 [2]: 5.40
Compound: N#Cc1ccc2[nH]cc(CCCCN3CCN(c4ccc5oc(C(N)=O)cc5c4)CC3)c2c1 [VILAZODONE]
- ED50 [1]: 4 mg/kg
